A short description of data set [1]: Cytotoxicity against human 9KB cells treated as ethanol solution. The class given is functional. To be noted: read-out: ED50 (the source's name). Summed up: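 Compound applied as an ethanol solution; activity read out as ED50 under the general screening protocol.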
Data set [2] relates to L1210. As to the kind of experiment: Antileukemic activity against mouse L1210 cells allografted in female BDF1 mouse assessed as host mean survival time at 100 mg/kg, ip administered daily for 9 days as Klucel suspension starting 24 hrs after tumor inoculation relative to control. It is filed as functional. To be noted: route intraperitoneal. Summed up:
(§1)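 L1210 leukemia given as an ascitic fluid cell inoculum, ip, to mice of the strain and sex in each line. Test material was given ip for nine daily doses starting 24 h after inoculation, in a Klucel (hydroxypropylcellulose) suspension. Read-out is mean survival time as %T/C versus controls, with >125 taken as significant.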

In data set [3] the test system is Mus musculus. Kind of data set: Toxicity in female BDF1 mouse allografted with mouse L1210 cells assessed as animal survival at 50 mg/kg, ip administered daily for 9 days as Klucel suspension starting 24 hrs after tumor inoculation measured on fifth day. It is filed as organism-based. To be noted: in vivo. On the set-up: dose 50 mg/kg, route intraperitoneal. The procedure, abridged: (§2)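 L1210 leukemia passaged as ascitic fluid and inoculated ip. Test agent given ip as a Klucel (hydroxypropylcellulose) suspension, nine daily doses starting 24 h after tumor inoculation. Acute toxicity read as toxicity-day survivors per group (out of 6), recorded on day 5. Animal weight difference T − C was also recorded. Follows NCI screening protocols.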

In data set [4] the test system is L1210. As to the kind of experiment: Antileukemic activity against mouse L1210 cells allografted in female BDF1 mouse assessed as change in body weight at 100 mg/kg, ip administered daily for 9 days as Klucel suspension starting 24 hrs after tumor inoculation. It is filed as functional. To be noted: route intraperitoneal. The procedure, abridged:
(§3)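 Ascitic fluid carrying L1210 cells was inoculated ip. Compound was given ip as a Klucel (hydroxypropylcellulose) suspension in nine daily doses, starting 24 h after inoculation. Body-weight difference (treated minus control) was recorded on day 5. Survival was scored as %T/C of mean survival time.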

Data set [5] deals with P388. As to the kind of experiment: Antitumor activity against mouse P388 cells allografted in female CDF1 mouse assessed as change in body weight at 50 mg/kg, ip administered daily for 9 days as Klucel suspension starting 24 hrs after tumor inoculation. The class given is functional. The note with it: route intraperitoneal. Summed up:
(§4)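 Ascitic fluid carrying P388 cells was inoculated ip. Compound was given ip in nine daily doses, starting 24 h after inoculation, in Klucel (hydroxypropylcellulose) suspension or in saline with Tween-80. Body-weight difference (treated minus control) was recorded on day 5. Survival was scored as %T/C of median survival time, and 30-day survival counted as cure.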

For data set [6], the system named is Mus musculus. As to the kind of experiment: Toxicity in female BDF1 mouse allografted with mouse L1210 cells assessed as animal survival at 100 mg/kg, ip administered daily for 9 days as Klucel suspension starting 24 hrs after tumor inoculation measured on fifth day. The class given is organism-based. On the set-up: dose 100 mg/kg, route intraperitoneal. To be noted: in vivo. Summed up: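 Female BDF1 mice bearing ip ascitic L1210 inoculum got nine daily ip doses in a Klucel suspension, starting 24 h after tumor inoculation. Toxicity was scored as toxicity-day survivors out of the group, recorded on the fifth day. Animal weight difference (T − C) was also tabulated.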

Data set [7] has as its system Mus musculus. As to the kind of experiment: Toxicity in female BDF1 mouse allografted with mouse L1210 cells assessed as animal survival at 200 mg/kg, ip administered daily for 9 days as Klucel suspension starting 24 hrs after tumor inoculation measured on fifth day. On the set-up: dose 200 mg/kg, route intraperitoneal. To be noted: in vivo. The class given is organism-based. Summed up: as §2

The subject of data set [8] is P388. Kind of data set: Antitumor activity against mouse P388 cells allografted in female CDF1 mouse assessed as disease cures by measuring 30-days host survival at 50 mg/kg, ip administered daily for 9 days as Klucel suspension starting 24 hrs after tumor inoculation relative to control. It is filed as functional. To be noted: route intraperitoneal. Summed up: (§5)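 P388 leukemia given as an ascitic fluid cell inoculum, ip, to mice of the strain and sex in each line. Nine daily ip doses were given in a Klucel (hydroxypropylcellulose) suspension, starting 24 h after inoculation. Read-out is median survival time as %T/C, with >125 taken as significant; a "cure" means 30-day survival.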

The test system of data set [9] is P388. Kind of data set: Antitumor activity against mouse P388 cells allografted in female CDF1 mouse assessed as change in body weight at 100 mg/kg, ip administered daily for 9 days as Klucel suspension starting 24 hrs after tumor inoculation. It is filed as functional. To be noted: route intraperitoneal. The procedure, abridged: as §4
The test system of data set [10] is P388. Kind of data set: Antitumor activity against mouse P388 cells allografted in female CDF1 mouse assessed as change in body weight at 200 mg/kg, ip administered daily for 9 days as Klucel suspension starting 24 hrs after tumor inoculation. The class given is functional. The note with it: route intraperitoneal. Summed up: as §4
Data set [11] relates to P388. As to the kind of experiment: Antitumor activity against mouse P388 cells allografted in female CDF1 mouse assessed as disease cures by measuring 30-days host survival at 100 mg/kg, ip administered daily for 9 days as Klucel suspension starting 24 hrs after tumor inoculation relative to control. The class given is functional. The note with it: route intraperitoneal. Summed up: as §5

Data set [12] deals with L1210. Kind of data set: Antileukemic activity against mouse L1210 cells allografted in female BDF1 mouse assessed as change in body weight at 200 mg/kg, ip administered daily for 9 days as Klucel suspension starting 24 hrs after tumor inoculation. It is filed as functional. To be noted: route intraperitoneal. Summed up: as §3
Data set [13] has as its system L1210. Kind of data set: Antileukemic activity against mouse L1210 cells allografted in female BDF1 mouse assessed as change in body weight at 50 mg/kg, ip administered daily for 9 days as Klucel suspension starting 24 hrs after tumor inoculation. The class given is functional. To be noted: route intraperitoneal. The procedure, abridged: as §3
Data set [14] concerns Mus musculus. Kind of data set: Toxicity in female CDF1 mouse allografted with mouse P388 cells assessed as animal survival at 50 mg/kg, ip administered daily for 9 days as Klucel suspension starting 24 hrs after tumor inoculation. It is filed as organism-based. On the set-up: dose 50 mg/kg, route intraperitoneal. To be noted: in vivo. Summed up:
(§6)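 P-388 leukemia ascitic fluid inoculated ip. Compound given ip as a suspension in Klucel (hydroxypropylcellulose), once daily for nine doses beginning 24 h post-inoculation. Acute toxicity assessed as toxicity-day survivors per group. Survival was followed up to 30 days, with 30-day survival counted as "cure". Follows NCI screening protocols.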

For data set [15], the system named is L1210. As to the kind of experiment: Antileukemic activity against mouse L1210 cells allografted in female BDF1 mouse assessed as host mean survival time at 50 mg/kg, ip administered daily for 9 days as Klucel suspension starting 24 hrs after tumor inoculation relative to control. The class given is functional. The note with it: route intraperitoneal. Summed up: as §1

Data set [16] deals with P388. As to the kind of experiment: Antitumor activity against mouse P388 cells allografted in female CDF1 mouse assessed as disease cures by measuring 30-days host survival at 200 mg/kg, ip administered daily for 9 days as Klucel suspension starting 24 hrs after tumor inoculation relative to control. The class given is functional. The note with it: route intraperitoneal. Summed up:
as §5

In data set [17] the test system is Mus musculus. Kind of data set: Toxicity in female CDF1 mouse allografted with mouse P388 cells assessed as animal survival at 100 mg/kg, ip administered daily for 9 days as Klucel suspension starting 24 hrs after tumor inoculation. The class given is organism-based. On the set-up: dose 100 mg/kg, route intraperitoneal. The note with it: in vivo. Summed up: as §6

The test system of data set [18] is L1210. Kind of data set: Antileukemic activity against mouse L1210 cells allografted in female BDF1 mouse assessed as host mean survival time at 200 mg/kg, ip administered daily for 9 days as Klucel suspension starting 24 hrs after tumor inoculation relative to control. The note with it: route intraperitoneal. The class given is functional. The procedure, abridged: as §1

Data set [19] deals with Mus musculus. Kind of data set: Toxicity in female CDF1 mouse allografted with mouse P388 cells assessed as animal survival at 200 mg/kg, ip administered daily for 9 days as Klucel suspension starting 24 hrs after tumor inoculation. To be noted: in vivo. More on the design: dose 200 mg/kg, route intraperitoneal. It is filed as organism-based. The procedure, abridged:
as §6

SMILES strings stand for the structures. ≈ marks a conversion by molar mass, not a printed value.

With `OCc1c(CO)c(C(F)(F)F)n2c1CCC2`, the EC50 in data set [1] came out at 25 µg/mL (≈ 106 µM). In addition, the T/C (usually the ratio of treated to control) with L1210 [2] was 104%; in the data set with P388 [8], 104%; in the data set on P388 [11], 104%; with L1210 [15], 107%; in the data set with P388 [16] it was 108%. Besides, the Activity result was “Non-toxic” in the data set with Mus musculus [3]; -1.1 g in the data set with L1210 [4]; 2.1 g in the data set on P388 [5]; “Non-toxic” with Mus musculus [6]; “Toxic” in the data set on Mus musculus [7]; 0.6 g with P388 [9]. For the same compound, the Activity is on record as 1.1 g in the data set on P388 [10], -2.8 g in the data set with L1210 [12], -0.3 g with L1210 [13] and “Non-toxic” in the data set on Mus musculus [14].
As to `CNC(=O)OCc1c(COC(=O)NC)c(C(F)(F)F)n2c1CCC2`, the Activity entry with Mus musculus [17] is listed as “Non-toxic”; with Mus musculus [3], “Non-toxic”; in the data set with L1210 [4], -0.8 g; in the data set with P388 [5] it was 1.4 g; in the data set with Mus musculus [6] it was “Non-toxic”; with Mus musculus [7], “Non-toxic”. For the same compound, the Activity was -0.4 g in the data set with P388 [9]; -1.5 g with P388 [10]; -0.2 g with L1210 [12]; -0.1 g in the data set with L1210 [13]; “Non-toxic” with Mus musculus [14]. In addition, in data set [1], the EC50 came to 2.5 µg/mL (≈ 7.16 µM). Further, the T/C amounted to 100% in the data set on L1210 [2]; 117% with P388 [8]; 116% in the data set on P388 [11]; 98% in the data set with L1210 [18]; 104% with L1210 [15]; 82% with P388 [16].
As for `CNC(=O)OCc1c(COC(=O)NC)c(-c2ccccc2)n2c1CCC2`, the Activity entry with Mus musculus [17] was “Non-toxic”; in the data set with Mus musculus [3], “Non-toxic”; with L1210 [4], -1.5 g; with P388 [5], -2.1 g; with Mus musculus [6], “Non-toxic”; with Mus musculus [7] it was “Non-toxic”. The Activity is listed as -1.8 g in the data set on P388 [9]; -3.5 g with P388 [10]; -3.1 g in the data set with L1210 [12]; “Non-toxic” with Mus musculus [19]; -2.6 g in the data set on L1210 [13]; “Non-toxic” in the data set on Mus musculus [14]. Moreover, in data set [1], the EC50 turned out to be 22 µg/mL (≈ 61.6 µM). The T/C is on record as 104% in the data set with L1210 [2]; 124% in the data set on P388 [8]; 124% in the data set with P388 [11]; 110% in the data set with L1210 [18]; 104% with L1210 [15]; 59% in the data set on P388 [16].
For the compound `CC(=O)OCc1c(COC(C)=O)c(C(F)(F)F)n2c1CCC2`, the Activity entry with Mus musculus [17] is recorded as “Non-toxic”; in the data set with Mus musculus [3], “Non-toxic”; in the data set on L1210 [4], -0.6 g; with P388 [5] it was 2.1 g; in the data set on Mus musculus [6], “Non-toxic”; in the data set with Mus musculus [7] it was “Non-toxic”. Moreover, the Activity in the data set with P388 [9] is 1.8 g; in the data set on P388 [10] it was 1.1 g; in the data set with L1210 [12] it was -0.8 g; in the data set on Mus musculus [19], “Non-toxic”; with L1210 [13], -1 g; with Mus musculus [14], “Non-toxic”. Besides, the EC50 in data set [1] is 2.4 µg/mL (≈ 7.52 µM). The T/C came to 100% in the data set on L1210 [2]; 90% in the data set on P388 [8]; 93% in the data set with P388 [11]; 98% in the data set with L1210 [18]; 107% in the data set on L1210 [15]; 104% with P388 [16].

These data come from ChEMBL document CHEMBL3244396, “Synthesis and antileukemic activity of 5-substituted 2,3-dihydro-6,7-bis(hydroxymethyl)-1H-pyrrolizine diesters” (J Med Chem, 1977).
